Key:
[1] = biological target: Glutamate NMDA receptor; assay: Inhibition of N-methyl-D-aspartate glutamate receptor (NMDA receptor) from homogenized rat brain membrane, using [3H]-MK-801 as a radioligand
Summary of the method: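 Male Sprague-Dawley rat (200-300 g) cortical membranes, washed and preincubated 20 min at 23 °C in 5 mM Tris-HCl pH 7.4. Duplicate aliquots (ca. 0.75 mg protein) incubated 60 min at 23 °C with displacer plus [3H]-(+)-10 added as 100 µL of 50 nM stock. Filter-bound radioactivity counted by liquid scintillation; Ki reported.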

[2] = biological target: Glutamate NMDA receptor (Rattus norvegicus) (UniProt P35439+Q00959+Q00960+Q00961+Q62645+Q8VHN2+Q9R1M7); assay: Antagonistic activity against N-methyl-D-aspartate glutamate receptor from rat cortical slice; type: functional
Summary of the method: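 Greased-gap recording of NMDA-induced population depolarizations in rat cortical slices. An NMDA concentration-response curve was run, then repeated with antagonist present. Apparent Kb = antagonist concentration/(CR-1), with CR taken at the midpoint of the control curve. If the curve flattened, a lower antagonist concentration was tried. Failing that, the threshold concentration giving significant antagonism was used.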

[3] = test system: Mus musculus; assay: Inhibition of N-Methyl-D,L-aspartate induced convulsions in mice following 500 mg/kg i.p.; type: functional; conditions: ip, route intraperitoneal

Row | SMILES | Ki [1] [µM] | Kb [2] [µM] | ED50 [3] [mg/kg]
1 | CC12NC(Cc3ccccc31)Cc1ccc(Cl)cc12 (configuration not stated) | 0.11 | 0.68 | –
2 | CCC12c3ccccc3CC(Cc3ccccc31)N2C | 2.04 | – | –
3 | CC12c3ccccc3CC(c3ccccc31)N2O (configuration not stated) | 19 | 45.6 | –
4 | COc1ccc2c(c1)C1(C)NC(C2)c2ccccc21 (configuration not stated) | 0.046 | – | –
5 | CCN1C2Cc3ccccc3C1c1ccccc12 (configuration not stated) | 24 | – | –
6 | CCCC12NC(Cc3ccccc31)c1ccccc12 (configuration not stated) | 8.6 | – | –
7 | CC12NC(c3ccccc31)[C@@H](O)c1ccccc12 (stereo in doubt; 120) [listing 1 of 2 here] | – | 0.28 | –
8 | CC12NC(Cc3ccccc31)c1cc(O)ccc12 (single isomer, unassigned; (-)) | 0.761 | – | –
9 | OCCC12NC(Cl)(Cc3ccccc31)c1ccccc12 (configuration not stated) | 0.28 | – | –
10 | OCCN1C2Cc3ccccc3C1c1ccccc12 (configuration not stated) | 71 | – | –
11 | CC12NC(c3ccccc31)[C@H](O)c1ccccc12 (some centres not stated) | 2.7 | – | –
12 | c1ccc2c(c1)CC1Cc3ccccc3C2N1 | 5.1 | – | –
13 | ClCCC12NC(Cl)(Cc3ccccc31)c1ccccc12 (configuration not stated) | 53 | – | –
14 | COc1ccc2c(c1)CC1NC2(C)c2ccccc21 (configuration not stated) | 0.61 | – | –
15 | FCCC12NC(Cc3ccccc31)c1ccccc12 (configuration not stated) | 0.174 | 0.23 | –
16 | CC12NC(Cc3ccc(F)cc31)c1ccccc12 (configuration not stated) | 0.03 | 0.38 | –
17 | CC12NC(Cc3ccc(Br)cc31)c1ccccc12 (single isomer, unassigned; (+)) [listing 1 of 2 here] | – | 0.5 | –
18 | c1ccc2c(c1)CC1NC2(C2SCCCS2)c2ccccc21 (configuration not stated) | > 10 | – | –
19 | CC12NC(Cc3ccc(I)cc31)c1ccccc12 (configuration not stated) | 0.011 | 0.51 | –
20 | CCOC(=O)C(O)[C@]12NC(Cc3ccccc31)c1ccccc12 (some centres not stated) | 0.39 | – | –
21 | CC12NC(Cc3ccc(-c4ccccc4)cc31)c1ccccc12 (configuration not stated) | 0.032 | 0.26 | 7.76
22 | CC12NC(Cc3ccc(N)cc31)c1ccccc12 (configuration not stated) | 0.027 | – | –

Row | SMILES | Ki [1] [µM] | Kb [2] [µM] | ED50 [3] [mg/kg]
23 | CN1C2Cc3ccccc3C1(C)c1ccccc12 (configuration not stated) | 0.61 | – | –
24 | CC12NC(F)(Cc3ccccc31)c1ccccc12 (configuration not stated) | 0.93 | – | –
25 | OCCC12NC(Cc3ccccc31)c1ccccc12 (configuration not stated) | 0.26 | – | –
26 | CC12NC(Cc3ccc(Cl)cc31)c1ccccc12 (stereo in doubt; 64) [listing 1 of 2 here] | – | 0.067 | –
27 | c1ccc(SCC23NC(Cc4ccccc42)c2ccccc23)cc1 (configuration not stated) | 73 | – | –
28 | CC12NC(Cc3ccc(Cl)cc31)c1ccccc12 (single isomer, unassigned; (-)) | – | 0.56 | –
29 | C[C@]12N[C@H](Cc3ccccc31)Cc1ccccc12 | 0.139 | 0.31 | –
30 | COc1ccc2c(c1)C1(C)NC2Cc2ccccc21 (single isomer, unassigned; (+)) | 0.025 | – | –
31 | CC12NC(Cc3ccccc31)c1ccc(Cl)cc12 (stereo in doubt; (-)-63) [listing 1 of 2 here] | 0.3 | – | –
32 | CC12NC(Cc3ccc(Br)cc31)c1ccccc12 (stereo in doubt; 88) | – | 0.9 | –
33 | C=CC12NC(Cc3ccccc31)c1ccccc12 (configuration not stated) | 0.087 | 0.32 | –
34 | O=C(O)C(O)[C@]12NC(Cc3ccccc31)c1ccccc12 (some centres not stated) | > 1000 | – | –
35 | CC12NC(Cc3ccccc31)c1ccc(Br)cc12 (configuration not stated) | 0.18 | 0.46 | –
36 | CC12NC(Cc3ccc(Br)cc31)c1ccccc12 (single isomer, unassigned; (-)) | 0.113 | – | –
37 | CC12NC(Cc3ccc(F)cc31)c1ccc(F)cc12 (configuration not stated) | 0.031 | 0.32 | –
38 | CC12NC(Cc3ccc(Cl)cc31)c1ccccc12 (stereo in doubt; 64) [listing 2 of 2 here] | 0.011 | – | –
39 | COc1ccc2c(c1)C1(C)NC2Cc2ccccc21 (stereo in doubt; 83) [listing 1 of 2 here] | 0.036 | – | 0.77
40 | CN1C2CCc3ccccc3C1(O)c1ccccc12 (configuration not stated) | > 100 | – | –
41 | CN1C2(C)Cc3ccccc3C1(C)c1ccccc12 (configuration not stated) | 0.71 | – | –
42 | COc1ccc2c(c1)C1(C)NC2Cc2ccccc21 (stereo in doubt; 83) [listing 2 of 2 here] | – | 0.23 | –
43 | COc1ccc2c(c1)C1Cc3ccccc3C2(C)N1 (configuration not stated) | 0.033 | 0.13 | –
44 | CCOC(=O)CC12NC(O)(Cc3ccccc31)c1ccccc12 (configuration not stated) | 3.6 | – | –

Row | SMILES | Ki [1] [µM] | Kb [2] [µM] | ED50 [3] [mg/kg]
45 | CC12NC(Cc3ccccc31)c1cc(O)ccc12 (stereo in doubt; 106) [listing 1 of 2 here] | 0.049 | – | –
46 | CN1C2CCc3ccccc3C1(C)c1ccccc12 (configuration not stated) | 8.8 | – | –
47 | NC(=O)CC12NC(O)(Cc3ccccc31)c1ccccc12 (configuration not stated) | 6.4 | – | –
48 | O[C@H]1c2ccccc2C2NC1c1ccccc12 (some centres not stated) | 7.75 | 2.79 | –
49 | O[C@@H]1c2ccccc2C2NC1c1ccccc12 (some centres not stated) | 110 | 9.6 | –
50 | O=C(O)CC12NC(O)(Cc3ccccc31)c1ccccc12 (configuration not stated) | 280 | – | –
51 | CCOC(=O)CC12c3ccccc3CC(O)(c3ccccc31)N2O (configuration not stated) | > 4500 | – | –
52 | NC(=O)CC12NC(Cl)(Cc3ccccc31)c1ccccc12 (configuration not stated) | > 90 | – | –
53 | CC12NC(O)(Cc3ccccc31)c1ccccc12 (configuration not stated) | 0.077 | 0.66 | –
54 | CC12NC(c3ccccc31)[C@@H](F)c1ccccc12 (some centres not stated) | 0.011 | 0.23 | 1.27
55 | CC12NC(Cc3ccccc31)c1ccc(Cl)cc12 (stereo in doubt; 63) [listing 1 of 2 here] | 0.084 | – | –
56 | CCC12NC(Cc3ccccc31)c1ccccc12 (configuration not stated) | 0.045 | 0.59 | –
57 | CC12NC(Cc3ccccc31)c1cc(O)ccc12 (stereo in doubt; (+)-106) [listing 1 of 2 here] | – | 0.14 | –
58 | CC12NC(Cc3ccccc31)c1ccc(Cl)cc12 (stereo in doubt; (-)-63) [listing 2 of 2 here] | – | 0.56 | –
59 | CC12NC(c3ccccc31)[C@@H](O)c1ccccc12 (stereo in doubt; 120) [listing 2 of 2 here] | 0.21 | – | –
60 | CN1C2Cc3ccccc3C1(O)c1ccccc1C2 | 290 | – | –
61 | CCCCc1ccc2c(c1)C1(C)NC(C2)c2ccccc21 (configuration not stated) | 1.25 | – | –
62 | CN1C2Cc3ccccc3C1c1ccccc12 (configuration not stated) | 12 | – | –
63 | CC12NC(Cc3ccccc31)c1cc(O)ccc12 (stereo in doubt; 106) [listing 2 of 2 here] | – | 0.24 | –
64 | OCCC12NC(O)(Cc3ccccc31)c1ccccc12 (configuration not stated) | 0.074 | 2.1 | –
65 | CCC12NC(Cc3ccccc31)Cc1ccccc12 | 0.12 | 0.29 | –
66 | [O-][S+](CC12NC(Cc3ccccc31)c1ccccc12)c1ccccc1 (configuration not stated) | > 160 | – | –

Row | SMILES | Ki [1] [µM] | Kb [2] [µM] | ED50 [3] [mg/kg]
67 | CC12NC(Cc3ccc(N=[N+]=[N-])cc31)c1ccccc12 (configuration not stated) | 0.14 | – | –
68 | OC12NC(Cc3ccccc31)Cc1ccccc12 | 57 | – | –
69 | CN1C2Cc3ccccc3C1(C)c1ccccc1C2 | 1.2 | – | –
70 | CC12NC(Cc3ccccc31)c1ccc(Cl)cc12 (single isomer, unassigned; (+)) [listing 1 of 2 here] | – | 0.08 | –
71 | CC12NC(c3ccccc31)[C@@H](O)c1ccccc12 (stereo in doubt; (+)120) [listing 1 of 2 here] | – | 0.25 | –
72 | CN1C2(C)Cc3ccccc3C1(C)c1ccccc1C2 | 8.7 | – | –
73 | c1ccc2c(c1)CC1NC2c2ccccc21 (configuration not stated) | 22.6 | – | –
74 | CC12NC(Cc3ccccc31)c1ccc(Cl)cc12 (single isomer, unassigned; (+)) [listing 2 of 2 here] | 0.006 | – | –
75 | CN1C2Cc3ccccc3C1c1ccccc1C2 | 57 | – | –
76 | CC12NC(Cc3ccc(SC(F)(F)F)cc31)c1ccccc12 (configuration not stated) | 17 | – | –
77 | O=C(O)CC12NC(Cl)(Cc3ccccc31)c1ccccc12 (configuration not stated) | > 4500 | – | –
78 | CN1C2CCc3ccccc3C1c1ccccc12 (configuration not stated) | 2.6 | – | –
79 | CC12NC(Cc3ccccc31)c1cc(O)ccc12 (stereo in doubt; (+)-106) [listing 2 of 2 here] | 0.023 | – | 0.97
80 | CC12NC(c3ccccc31)[C@@H](O)c1ccccc12 (single isomer, unassigned; (-)) | 0.302 | – | –
81 | OCC12NC(Cc3ccccc31)c1ccccc12 (configuration not stated) | 0.35 | – | –
82 | CC12NC(Cc3ccc(Br)cc31)c1ccccc12 (single isomer, unassigned; (+)) [listing 2 of 2 here] | 0.006 | – | –
83 | COc1ccc2c(c1)C1(C)NC2Cc2ccccc21 (stereo in doubt; (-)-83) | 0.102 | – | –
84 | OCC(O)[C@]12NC(Cc3ccccc31)c1ccccc12 (some centres not stated) | 0.32 | – | –
85 | CCOC(=O)CC12NC(Cc3ccccc31)c1ccccc12 (configuration not stated) | 0.55 | – | –
86 | CC12NC(c3ccccc31)[C@@H](O)c1ccccc12 (stereo in doubt; (+)120) [listing 2 of 2 here] | 0.092 | – | 0.35
87 | CC12NC(Cc3ccccc31)c1ccc(Cl)cc12 (stereo in doubt; 63) [listing 2 of 2 here] | – | 1.66 | –
88 | CC12NC(Cc3cc(O)ccc31)c1ccccc12 (configuration not stated) | 0.277 | 0.51 | –
